Jurkat tox 60K – cytotoxicity toward Jurkat T cells, primary screen, cytotoxicity control, cell-based, Jurkat E6.1, 60K MLSMR library. 56,000 compounds, 1.2% hits. Jurkat E6.1 viability, ATP luminescence, 48 h. AID 463, 2006. inhibition, % at 4 µM;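 active = inhibition above the mean inhibition of all tested compounds plus 3 SD, cut at about 28% in these data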
HUVEC prolif 384 – inhibitors of HUVEC proliferation, primary screen, cell-based, 384-well | CellTiter-Glo luminescence, 72 h; stronger effect = lower value | viability, % at 10 µM (by protocol) | 86,000 compounds, 1.1% hits | AID 648, 2007;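 active = viability at or below 30%; inactive = viability above 30%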
H69AR growth 86K – proliferation blockers of H69AR lung cancer cells, primary screen, cell-based, human, 86K library. H69AR lung tumor viability, ATP luminescence, 72 h; stronger effect = lower value. viability, % at 10 µM. 85,000 compounds, 6% hits;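 active = viability at or below 40%; inactive = viability above 40%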;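 note: multidrug resistant small cell line overexpressing MRP-1 efflux transporter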
Lung fibro prol – antiproliferative effect on LL 47 fibroblasts – human, LL 47 cells, CellTiter-Glo luminescence, primary screen; AID 719, 2007; 85,000 compounds, 1.1% hits; viability, % at 10 µM; LL 47 human lung fibroblast viability, ATP luminescence; stronger effect = lower value;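 active = viability at or below 50% in the single dose screen; inactive = viability above 50%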;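 note: compound exposure lasted 72 h before the ATP readout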
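Signal: luminescent ATP detection, CellTiter-Glo; assay system: LL 47 human lung fibroblasts; input: 1,150 cells/well; incubation: overnight cell rest, 72 h compound treatment at 37 °C; measure: % viability versus median cells-only luminescence; medium: IMEM growth medium with 15% fetal bovine serum; dosing: compound addition at 0.1% DMSO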
Each line names hits and unclear results; the compound was inactive in the other large screens. Only some compounds are listed: those with a hit (about 6.6% of all), similar ones and a draw of the others.

O=S(=O)(c1ccc2c(c1)OCCO2)N1CCC(c2nc3ccc(Cl)cc3[nH]2)CC1	H69AR growth 86K 15
CCCC(=O)N1CCN(c2nc(CC(C)C)c3c(c2C#N)CCC3)CC1	none (no result: Jurkat tox 60K)
CC1=CC(C)(C)N2C(=O)C3(C(C#N)=C(N)Oc4cc(O)ccc43)c3c(C)c(C)cc1c32 (centres undefined)	HUVEC prolif 384 4.8, H69AR growth 86K 4.4 (no result: Jurkat tox 60K)
CN1CCN(c2ccccc2NS(=O)(=O)c2ccc3c(c2)CCN3C(=O)C2CCC2)CC1	none (no result: HUVEC prolif 384, H69AR growth 86K, Lung fibro prol)
c1ccc(Nc2ccccc2Nc2ccccn2)nc1	none
Cc1ccc2c(c1)c(=O)c1c3n2CCN(C(=O)CCl)C3CC1 (centres undefined)	HUVEC prolif 384 8.9, H69AR growth 86K 1.5, Lung fibro prol 2.0 (no result: Jurkat tox 60K)
COCc1ccc(O)c2ncccc12	HUVEC prolif 384 6.0, H69AR growth 86K 1.1, Lung fibro prol 3.0 (no result: Jurkat tox 60K)
Cc1ccc(C(=O)O/N=C(\N)c2ccc(Br)cc2)cc1C	H69AR growth 86K 28 (no result: Jurkat tox 60K)
CCOC(=O)C1=C(C)Nc2nc3ccccc3n2C1c1ccccc1 (centres undefined)	H69AR growth 86K 11.1 (no result: Jurkat tox 60K)
CCO/N=C(\C)c1c(O)c(CC)c(-c2ccccc2)n(-c2ccccc2)c1=O	none (no result: Jurkat tox 60K)
Cc1ccc(NC(=O)c2cc(NC(=O)c3ccco3)ccc2N2CCCCC2)cc1	H69AR growth 86K 26, Lung fibro prol 48
O=C1CCN(N=Nc2cccc(Cl)c2)N1	H69AR growth 86K 31 (no result: Jurkat tox 60K)
Cc1nn(C)c(C)c1NC(=O)CSc1nc(-c2ccccc2Cl)nc2c1cnn2-c1ccccc1	H69AR growth 86K 30 (no result: Jurkat tox 60K)
CCOC(=O)N1CCC(n2c(=S)[nH]c3cc(OCC)c(OCC)cc3c2=O)CC1	HUVEC prolif 384 27.5, H69AR growth 86K 22.3, Lung fibro prol 12.2 (no result: Jurkat tox 60K)
Cc1ccc(C(=O)Oc2oc(-c3ccco3)nc2C=Nc2ccccc2)cc1	H69AR growth 86K 39 (no result: Jurkat tox 60K)
COc1ccc(N(C)S(=O)(=O)c2cccc3cccnc23)c(OC)c1	H69AR growth 86K 16.7
C#CCn1c(=NC(=O)CN2C(=O)CCC2=O)sc2cccc(C)c21	none
FC(F)(F)c1cc(-c2ccc(Cl)cc2)nc2ncnn12	none (no result: Jurkat tox 60K)
COC(=O)c1cc(OC)c(OC)cc1NC(=O)c1ccccc1	H69AR growth 86K 39
Cc1cc(O)c(-c2n[nH]c3c2C(c2cccc(O)c2)N(Cc2cccnc2)C3=O)cc1Cl (centres undefined)	none (no result: H69AR growth 86K)
O=C(CCC1CCCCC1)Nc1ccccc1O	none
CN1CCN(CC(=O)N2CCn3c4c(c5cc(C6CCCCC6)ccc53)CCCC42)CC1 (centres undefined)	HUVEC prolif 384 2.7, H69AR growth 86K 1.1, Lung fibro prol 1.9
COc1cccc(C2C(C(=O)c3cccs3)=C(O)C(=O)N2CCCn2ccnc2)c1OC (centres undefined)	none (no result: HUVEC prolif 384, H69AR growth 86K, Lung fibro prol)
COc1cccc(-n2nnc3c(=O)n(CC(=O)N4CCC(Cc5ccccc5)CC4)cnc32)c1	H69AR growth 86K 30 (no result: Jurkat tox 60K)
O=C(Nc1ccc(Cl)cc1)OCCn1nnnc1C(c1ccccc1Cl)N1CCOCC1 (centres undefined)	none (no result: Jurkat tox 60K)
COCCNC(=O)CSc1nc(-c2ccccc2)cs1	none (no result: Jurkat tox 60K)
Cc1cc2c3c(c1)C(C)(c1ccccc1)CC(C)(C)N3C(=O)C21C(C#N)=C(N)OC2=C1C(=O)CC(C)(C)C2 (centres undefined)	H69AR growth 86K 19 (no result: Jurkat tox 60K)
CCN1C(=O)/C(=C/N(C(C)=O)c2ccccc2)N(c2ccccc2)C1=S	H69AR growth 86K 16 (no result: Jurkat tox 60K)
Cc1ccc(-c2noc(C3CCN(S(=O)(=O)c4ccc5c(c4)OCCO5)CC3)n2)o1	H69AR growth 86K 40
CCOc1ccc(CCNS(=O)(=O)c2cnc[nH]2)cc1OCC	none
Cc1ccc2c(c1)c1c3n2CCN(C(=O)CN2CCN(C)CC2)C3CCC1 (centres undefined)	HUVEC prolif 384 23
Cc1ccc(NC(=O)CSc2nc(-c3ccco3)cc(C(F)(F)F)n2)cc1C	H69AR growth 86K 22 (no result: Jurkat tox 60K)
CCOC(=O)c1nnc2c(Br)c(-c3ccccc3)nn2c1C	none (no result: Jurkat tox 60K)
CCCCN(CCCC)C(=O)c1ccccc1NC(=O)CN1C(=O)c2ccccc2C1=O	none (no result: Jurkat tox 60K)
N=C1C(c2nc(-c3ccc(Cl)cc3)cs2)=C(O)CN1CCCN1CCOCC1	HUVEC prolif 384 10.0
Clc1ccc2c(Cl)c(-c3nnc(-c4ccccc4)o3)sc2c1	none (no result: Jurkat tox 60K)
CCCCn1c(=O)[nH]c(=O)c2c1nc(COC(=O)c1c(C)noc1C)n2CCC	none
COCCOC(=O)c1[nH]c2c(c1C)C(=O)CC(c1ccc(N(C)C)cc1)C2 (centres undefined)	none
CCCS(=O)(=O)C(=C(Nc1ccccc1)Nc1ccccc1)S(=O)(=O)CCC	H69AR growth 86K 30 (no result: Jurkat tox 60K)
COc1ccc(CNc2ccc(C)cc2)cc1Br	none (no result: Jurkat tox 60K)
Cc1ccc2c(c1)c1c3n2CCN(C(=O)Cn2c(-c4ccccc4)noc2=O)C3CCC1 (centres undefined)	none
Oc1ccc(CNc2ccccc2)c2cccnc12	H69AR growth 86K 36
Cc1ccc(CNc2cc(-c3nn4c(C)nnc4s3)ccc2C)s1	none
COc1ccc(C)cc1NC(=O)CN(Cc1nnc(-c2ccc(Cl)cc2)o1)C1CCCC1	H69AR growth 86K 2.4
COc1cccc(C2CC(c3c(-c4ccccc4)c4cc(Cl)ccc4[nH]c3=O)=NN2S(C)(=O)=O)c1OC (centres undefined)	H69AR growth 86K 21.9 (no result: Jurkat tox 60K)
CCNc1ccc2noc3c2c1C(=O)c1ccccc1-3	H69AR growth 86K 17.6 (no result: Jurkat tox 60K)
Cc1cc2nc(NC3=NCN(Cc4cccnc4)CN3)nc(C)c2cc1C	none (no result: HUVEC prolif 384, H69AR growth 86K, Lung fibro prol)
COc1ccc(CNC(=O)CCSc2nc(-c3ccc4c(c3)OCO4)cc(C(F)(F)F)n2)cc1	H69AR growth 86K 33 (no result: Jurkat tox 60K)
CC(=O)Nc1ccc(S(=O)(=O)N2CCN(c3nc(NC4CCCC4)c4ccccc4n3)CC2)cc1	HUVEC prolif 384 11, H69AR growth 86K 1.4
O=c1[nH]n2c(=O)c3c([nH]c2c1N=Nc1cccc(Cl)c1)CCCC3	none (no result: Jurkat tox 60K)
COc1ccc(-c2nc(C(N)=O)c3[nH]c(=O)n(-c4cccc(Cl)c4)c3n2)cc1OC	H69AR growth 86K 2.1, Lung fibro prol 7.5
COc1ccc(CNC(=O)C(OC(C)=O)c2ccccn2)cc1 (centres undefined)	none (no result: H69AR growth 86K)
CN(CC(=O)NCc1cccs1)S(=O)(=O)c1cccc2nsnc12	none
Cc1ccc(-c2nn(CC(=O)NCc3ccco3)c(=O)c3ccccc23)cc1	H69AR growth 86K 21.9
O=S(=O)(c1ccc(S(=O)(=O)N2CCN(C/C=C/c3ccccc3)CC2)cc1)N1CCCC1	H69AR growth 86K 36
COc1ccc(S(=O)(=O)N(C)c2ccc(C(N)=O)cc2)cc1	none (no result: Jurkat tox 60K)
CCOC(=O)c1ccccc1Nc1cn(C(C)=O)c2ccccc12	H69AR growth 86K 23.2, Lung fibro prol 45.9 (no result: Jurkat tox 60K)
COc1cccc(-c2cc(C(=O)NCCCn3ccnc3)no2)c1	none (no result: Jurkat tox 60K)
O=C(NS(=O)(=O)c1ccc2c(c1)OCCO2)c1ccccc1	none (no result: Jurkat tox 60K)
Cc1c(NC(=O)OC(C)C)sc(=S)n1C	none (no result: Jurkat tox 60K)
CCOC(=O)c1c(C)oc2cc3c(C(=O)OCC)c(C)oc3cc12	none (no result: Jurkat tox 60K)
Cc1sc2nc(SCC(=O)NCc3ccco3)n(Cc3ccccc3)c(=O)c2c1C	HUVEC prolif 384 30, H69AR growth 86K 3.1 (no result: Jurkat tox 60K)
CCCCOCCCNc1ncnc2c1[nH]c1ccccc12	H69AR growth 86K 39.2 (no result: Jurkat tox 60K)
Cc1ccc(C)c(S(=O)(=O)NCc2ccc(C(=O)N3CCN(C)CC3)cc2)c1	none
Cn1c(NC(=O)c2cc(Br)ccc2Cl)cc(=O)n(C)c1=O	none (no result: HUVEC prolif 384, H69AR growth 86K, Lung fibro prol)
